Screening data from PubChem BioAssay.
IMP-1 inhibitor – IMP-1 metallo-beta-lactamase inhibitors, primary screen, biochemical, epi-absorbance readout, Pseudomonas aeruginosa enzyme. metallo-beta-lactamase IMP-1 (Pseudomonas aeruginosa). AID 1556, 2009. purified IMP-1, nitrocefin hydrolysis, epi-absorbance fluorescence. 0.45% of 290,000 active. inhibition, % at 5.6 µM;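 active = inhibition above the mean plus 3 SD of all compounds in the same screening run, cut at about 4.5% in these data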;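 also: 0% = IMP-1 with DMSO and 100% = DMSO wells lacking enzyme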
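Test system: recombinant IMP-1 enzyme, purified / Medium: HEPES buffer pH 7.1 with ZnSO4 and Brij 35 / Doses: single dose, 5.6 µM / Times: 25 °C, 15 min preincubation, 25 min reaction / Detection: Epi-absorbance via hydrolysed-nitrocefin quenching of white-plate fluorescence, 480/530 nm, EDTA stop / Evaluation: percent inhibition from optical density relative to buffer-blank wells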
VIM-2 inhibitor – VIM-2 metallo-beta-lactamase inhibitors, primary screen, biochemical, epi-absorbance readout, Pseudomonas aeruginosa enzyme; purified VIM-2, nitrocefin hydrolysis, epi-absorbance fluorescence; AID 1527, 2009; 0.89% of 290,000 active; inhibition, % at 5.6 µM;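 active = inhibition above the mean of all tested compounds plus 3 SD, cutoff set per screening run, cut at about 7.5% in these data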;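 also: red hydrolysis product quenches plate fluorescence so inhibitors raise well fluorescence; 0% = enzyme with DMSO and 100% = DMSO without enzyme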
Jurkat NFkB inh – inhibitors of induced NF-kB luciferase reporter, primary screen, TCR NF-kB activation inhibitor project, cell-based, luminescence, uHTS. Jurkat, PMA/ionomycin-induced NF-kB luciferase reporter. inhibition, % at 4 µM. 0.53% of 330,000 active. AID 435003, 2010; in the data active = inhibition above about 50%
aSyn UTR inh – MLPCN primary screen, SNCA 5' untranslated region; alpha-synuclein 5'UTR reporter, inhibitor activity; inhibition, % (tested at 7.5 µM); 0.82% of 300,000 active; in the data active = inhibition above about 60%;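 also: H4 neuroglioblastoma cells stably carrying SNCA 5'UTR luciferase fusion; 0% = DMSO wells and 100% = positive control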
697 NFkB inh – inhibitors of PMA/ionomycin-induced NF-kB reporter, 697 cells, primary screen, B-cell NF-kB inhibitor project, cell-based, luminescence, uHTS. 697 B-cell NF-kB luciferase reporter, 16 h. inhibition, % at 4 µM. 0.33% of 330,000 active. AID 435022, 2010; in the data active = inhibition above about 35%
Mdm2 MdmX PPI – inhibitors of human Mdm2-MdmX association, primary screen, cell-based, luminescence, split luciferase, SaOS-2, uHTS; inhibition, % at 8 µM; Protein Mdm4 (Homo sapiens) + E3 ubiquitin-protein ligase Mdm2 (Homo sapiens), …; SaOS-2 split-luciferase Mdm2/MdmX complementation; AID 485346, 2010; 3% of 330,000 active;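 active = inhibition of at least 50% at 8 µM in the primary screen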
Target sequence (O15151 whole entry, looked up): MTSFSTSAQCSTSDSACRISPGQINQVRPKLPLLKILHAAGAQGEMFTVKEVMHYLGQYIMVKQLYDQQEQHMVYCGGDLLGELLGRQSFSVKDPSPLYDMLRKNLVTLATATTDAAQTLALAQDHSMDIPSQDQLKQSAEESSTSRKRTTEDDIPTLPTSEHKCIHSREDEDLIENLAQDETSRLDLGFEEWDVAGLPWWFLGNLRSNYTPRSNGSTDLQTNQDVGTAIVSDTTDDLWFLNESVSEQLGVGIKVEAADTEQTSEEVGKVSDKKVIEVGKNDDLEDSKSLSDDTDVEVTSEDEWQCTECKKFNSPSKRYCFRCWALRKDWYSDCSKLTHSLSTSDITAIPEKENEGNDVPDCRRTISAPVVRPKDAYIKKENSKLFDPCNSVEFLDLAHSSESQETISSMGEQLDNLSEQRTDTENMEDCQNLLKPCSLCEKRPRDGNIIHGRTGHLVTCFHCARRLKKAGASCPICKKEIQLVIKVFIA
Target sequence (Q00987 whole entry, looked up): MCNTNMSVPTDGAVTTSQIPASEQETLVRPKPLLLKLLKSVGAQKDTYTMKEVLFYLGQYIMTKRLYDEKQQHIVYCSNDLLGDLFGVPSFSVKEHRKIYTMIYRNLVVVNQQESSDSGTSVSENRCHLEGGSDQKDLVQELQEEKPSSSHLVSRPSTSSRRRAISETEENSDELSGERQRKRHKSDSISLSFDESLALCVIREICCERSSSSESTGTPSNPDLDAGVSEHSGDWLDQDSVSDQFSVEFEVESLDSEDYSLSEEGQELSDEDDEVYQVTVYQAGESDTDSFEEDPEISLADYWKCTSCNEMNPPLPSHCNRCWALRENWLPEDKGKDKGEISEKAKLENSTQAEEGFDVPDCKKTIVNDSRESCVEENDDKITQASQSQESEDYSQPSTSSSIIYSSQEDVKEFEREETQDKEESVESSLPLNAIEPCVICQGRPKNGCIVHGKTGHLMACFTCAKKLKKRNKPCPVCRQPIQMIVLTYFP
Jurkat NFkB conf – PMA/ionomycin-induced NF-kB reporter inhibitors, Jurkat retest, confirmation, T-cell NF-kB inhibitor project, cell-based, luminescence, single concentration. AID 435020, 2010. Jurkat NF-kB luciferase, 16 h. inhibition, % at 4 µM. shares compounds with Jurkat NFkB inh. 27% of 2,700 active;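 active = inhibition reaching about 45% at 4 µM in either replicate, limit read from the data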;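 also: plate controls were PMA/ionomycin stimulated DMSO wells for no effect and unstimulated DMSO wells for full effect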
697 NFkB conf – PMA/ionomycin-induced NF-kB reporter inhibitors, 697 retest, confirmation, B-cell NF-kB inhibitor project, cell-based, luminescence, single concentration | 697 B-cell NF-kB luciferase, 16 h | inhibition, % at 4 µM | 35% of 2,000 active | shares compounds with 697 NFkB inh; in the data active = inhibition mostly above about 28%, no sharp cut-off; inactive = mostly below about 22%
Mdm2-MdmX conf – Mdm2-MdmX complex disruptors, retested hits, confirmation, luminescence, single concentration | shares compounds with Mdm2 MdmX PPI | Mdm2-MdmX binding, luminescent assay | inhibition, % at 8 µM | 55% of 10,000 active | AID 489028, 2010; in the data active = inhibition above about 40%
FLuc counter – full-length luciferase signal inhibition, confirmation, counter-screen for Mdm2/MdmX interaction inhibitor project, cell-based, single concentration, SaOS-2. shares compounds with Mdm2 MdmX PPI. inhibition, % at 8 µM. 77% of 6,200 active. SaOS-2 full-length luciferase counterscreen, luminescence;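 active = mean inhibition at 8 µM reaching about 37%, which flags the compound as non-specific, limit read from the data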;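 also: p53-null SaOS-2 cells with luciferase driven by a doxycycline-inducible promoter; compound on cells about two nights before reading with doxycycline added after day one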
* hit, by the source's call; i = inactive; ? = inconclusive; / = not tested or not shown. This is a sample that favours compounds with a hit; in the whole collection about 4.7% have one here.

SMILES	IMP-1 inhibitor	VIM-2 inhibitor	Jurkat NFkB inh	aSyn UTR inh	697 NFkB inh	Mdm2 MdmX PPI	Jurkat NFkB conf	Mdm2-MdmX conf	FLuc counter	others
CCCNC(=O)c1ccccc1SCc1c(C)noc1C	-0.7	-1.4	8.8	1.8	11.0	45.2	/	/	/
CCOC(=O)CCC(=O)Nc1ncnc2c1C(c1ccccc1)c1c(ccc3ccccc13)O2 (configuration not stated)	/	/	-21.4	/	-24.6	30.6	/	/	/
CCC(=O)N1c2ccc(S(=O)(=O)N3CCN(CC)CC3)cc2CC1C (configuration not stated)	-2.9	0.7	-7.6	3.5	-19.8	4.0	/	/	/
CC1(C)CC(=O)C(C=NCCN2CCNCC2)=C(O)C1	-3.5	-6.4	3.6	-9.9	17.0	-13.6	/	/	/
COc1ccccc1C1c2ccc3ccccc3c2Oc2ncn(CCN(C)C)c(=N)c21 (configuration not stated)	-1.6	-0.3	77.7*	-11.2	7.4	100.3*	13.2	85.1*	37.8*
COc1cc(OC)c(-n2cc(-c3ccc(OC)c(OC)c3)[nH]c2=S)cc1Cl	-1.6	-4.8	-3.5	-14.2	20.7	-3.2	/	/	/
Cc1ccc(N/C=C/C(=O)c2cccs2)cc1	-3.1	1.1	-157.9	41.8	-260.8	-133.6	8.8	/	/	697 NFkB conf=-132.8
CCN(Cc1cnn(C)c1)C(=O)c1ccc2nc(Cc3cccc(Cl)c3)oc2c1	-0.9	-1.5	8.3	10.4	-29.2	-2.0	/	/	/
Cc1cc(C)cc(NS(=O)(=O)c2ccc(-c3cnc(C4CC4)o3)cc2)c1	-4.3	-2.3	55.9*	93.4*	-52.5	75.3*	55.2*	68.0*	68.8*
COc1ccc(NC(=O)C(=O)NCCCn2ccnc2)cc1	-2.4	-2.1	-17.0	13.8	10.4	12.4	/	/	/
CCCc1cc(C(=O)N/N=C/c2ccc(CC)s2)c2ccccc2n1	-2.5	-3.4	56.2*	9.6	-30.5	63.2*	48.2	65.2*	39.9*
O=C1CCCc2nc(N3CCc4ccccc43)ncc21	-3.9	-2.3	-178.7	-18.9	-231.1	-140.4	-120.1	/	/
O=C(O)c1cccc(COc2ccc(CO)cc2Cl)c1	/	/	94.3*	105.4*	75.4*	89.5*	88.8*	88.2*	5.2	697 NFkB conf=59.4*
C=C1C(=O)C=C2CN(C(=O)c3ccccc3)[C@@](Cc3ccc(F)cc3)(C(=O)OC)[C@@H]12	-0.1	0.5	82.8*	?	i	100.3*	75.6*	99.8*	1.3	697 NFkB conf=-249.6
COc1cc(Nc2ccc(C)cc2)c([N+](=O)[O-])nc1[N+](=O)[O-]	-0.6	1.0	58.2*	43.2	-51.9	52.5*	50.0*	42.1*	86.9*
CC(=O)c1c(OC(=O)c2ccccc2)ccnc1C(F)(F)F	/	/	11.6	/	0.6	-12.9	/	/	/
COc1cccc(N2CCN(C(=O)c3ccc(CS(=O)c4ccccc4Cl)o3)CC2)c1 (configuration not stated)	-1.9	-1.8	55.9*	110.4*	-35.0	70.1*	53.4*	50.8*	102.2*
CC(C)(C)C(=O)/C(=C/c1ccncc1)n1cncn1	-4.1	-3.2	54.2*	-58.0	37.3*	100.3*	31.1	100.0*	51.1*	697 NFkB conf=42.1*
O=c1c2ccccc2oc2ccc(C#CC3(O)CCCCC3)cc12	/	/	-161.5	38.3	-180.0	59.1*	15.2	51.0*	172.9*
Nc1nn(-c2ccccc2)c(N)c1N=Nc1ccccc1F	-3.9	-4.6	-30.4	-98.0	-444.0	-108.1	/	/	/	697 NFkB conf=-254.5
Fc1ccccc1CSc1nc2ccccc2[nH]1	0.3	-0.9	-154.2	-51.7	-245.8	-126.9	-85.8	/	/
CC1CN(S(=O)(=O)c2cccc(C(=O)NCCCn3ccnc3)c2)CC(C)O1 (configuration not stated)	-6.5	-2.1	11.4	5.4	18.2	4.7	/	/	/
O=C(N/N=C/c1ccccc1)c1[nH]c2ccc(Br)cc2c1-c1ccccc1	-4.6	-4.2	57.8*	9.3	34.4	62.7*	8.3	67.5*	83.1*
Cc1cc(C(=O)Nc2sc(C)c(-c3ccc(F)cc3)c2C(N)=O)no1	3.5	-3.5	-191.5	-199.8	-294.4	-47.8	-96.4	/	/	697 NFkB conf=-204.1
COc1ccccc1C(=O)N(CCC1CCCN1C)c1nc2ccccc2s1 (configuration not stated)	-2.0	2.9	-216.1	-103.2	-315.7	82.2*	38.3	79.2*	106.2*	697 NFkB conf=-288.3
SMILES	IMP-1 inhibitor	VIM-2 inhibitor	Jurkat NFkB inh	aSyn UTR inh	697 NFkB inh	Mdm2 MdmX PPI	Jurkat NFkB conf	Mdm2-MdmX conf	FLuc counter	others
Cc1ccc2c(c1)sc1ncc(NC(=O)c3ccc(F)cc3)c(=O)n12	-3.6	-3.9	10.5	-0.3	18.3	-10.3	/	/	/
COc1ccccc1C(=O)Nc1nc2ccccc2[nH]1	-4.3	-1.2	90.7*	100.2*	68.7*	98.4*	92.8*	95.2*	6.2	697 NFkB conf=66.8*
COc1cc(C(=O)NCC(=O)OCC(=O)N2CCc3ccccc32)cc(OC)c1OC	-3.5	0.9	-5.3	-1.0	15.4	10.0	/	/	/
Cc1ccc(-n2ncc3c(N4CCN(c5ccccc5)CC4)ncnc32)c(C)c1	-3.0	-2.6	59.5*	-62.4	-39.3	70.2*	38.6	69.5*	64.0*
CC(C)(C)C(=O)Nc1ccc(C(=O)OC2CCCCC2)cc1	-2.8	-5.7	-189.0	-53.1	-301.2	-65.3	-164.3	/	/	697 NFkB conf=-252.9
Cc1ccc2[nH]c(-c3cccc(F)c3)cc(=O)c2c1	-5.2	-1.8	52.3*	81.0*	-68.1	58.1*	45.4	70.8*	94.6*
Cc1ccc(Cn2c(=N)n(CC(O)COc3ccccc3)c3ccccc32)cc1 (configuration not stated)	-1.6	-3.8	52.6*	8.7	-39.7	68.9*	12.1	76.3*	62.2*
CSc1ccc(COC(=O)c2cc([N+](=O)[O-])ccc2N2CCOCC2)cc1	/	/	81.1*	66.9*	-84.8	61.4*	66.3*	77.2*	113.3*
Cc1cccc(C)c1NC(=O)CS(=O)CC(=O)Nc1ccc(N2CCOCC2)cc1 (configuration not stated)	-1.3	0.0	-0.4	-10.8	1.8	-15.6	/	/	/
